# PGC1a acetyl inh: modulators of PGC1a acetylation; inhibition, % at 15.6 µM; 350,000 compounds, 0.17% hits; U2OS PGC1a acetylation, AlphaScreen anti-acetyl-lysine; with virally co-expressed GCN5 acetyltransferase;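 active = every replicate shows inhibition of at least 40%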;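 note: 0% = neutral control wells and 100% = positive control wells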
# PAX8 inh HTS: PAX8 transcriptional activity inhibition | inhibition, % at 12.6 µM | AID 652154 | 360,000 compounds, 1.2% hits | RMG-I TPO-luciferase reporter, SteadyGlo, 24 h;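 active = mean replicate inhibition at least 60% with every replicate also reaching 60%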;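 note: luciferase light reporting Pax8 driven TPO promoter activity; plate controls were median of neutral control wells for no effect and mitoxantrone controls for full effect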
# CFTR F508del cor: correctors of CFTR F508del function in bronchial epithelial cells; CFBE cells, YFP halide quenching; stimulated with forskolin plus potentiator P3; % fluorescence drop versus neutral controls; 350,000 compounds, 0.36% hits; activity (quench increase), % at 7.58 µM;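 active = mean added fluorescence quench of at least 8% versus neutral control, with both replicates also reaching 8%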;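 note: cells transiently co-express mutant CFTR-F508del with the halide-sensitive YFP; corrector assay measuring rescue of mutant channel to the surface after 24 h compound exposure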
# Env fusion inh: blocks HIV Env-driven cell-cell fusion; HeLa-JRFL Env/CEM21 cell fusion, luciferase; inhibition, % at 12.3 µM; 360,000 compounds, 1.1% hits;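 active = mean replicate inhibition score of at least 50 and every replicate individually at or above 50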;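 note: 0% = plate neutral controls and 100% = maraviroc near 300 nM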
# EWS-Fli inh: inhibitors of EWS/Fli oncoprotein transcriptional activity; A673 NR0B1-luciferase reporter, viability-normalised; inhibition, % at 12.6 µM; 350,000 compounds, 0.67% hits; AID 651661;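 active = mean inhibition of at least 50% after viability correction, with every replicate also passing that limit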;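 note: firefly luciferase signal divided by Alamar Blue viability fluorescence both relative to DMSO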
# FN deposit inh: fibronectin deposition inhibition. AH1F fibroblasts, Alexa488-fibronectin deposition fluorescence, overnight. inhibition, % at 12.6 µM. 350,000 compounds, 0.086% hits;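 active = mean inhibition across replicates of 30% or more, regardless of how many single replicates reach that level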;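 note: positive control wells lacked labelled fibronectin entirely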
#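 Material – AH1F fibroblast monolayer, labelled fibronectin deposition · Reagent – labelled fibronectin 24 nM · Timing – 1 h adhesion, overnight exposure · Measured by – fluorescence at 485 nm excitation, 525 nm emission · Read-out – inhibition of fibronectin deposition signal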
# Starred values were filed as active, the others as inactive; i = inactive; ? = inconclusive; nt = no result given; ! = not active in a repeat; [ ] = another dose, or the depositor's remark. Shown are actives, neighbours in structure and some others; about 2.3% of the full set was active somewhere.
SMILES,PGC1a acetyl inh,PAX8 inh HTS,CFTR F508del cor,Env fusion inh,EWS-Fli inh,FN deposit inh
CC(C)(C)c1ccc(C(=O)Nc2ccc(CC(=O)O)cc2)o1,1.4,nt,nt,84.7*,nt,-2.2
CCCNC(=O)c1nnsc1S(=O)c1ccc(Cl)cc1 (stereo unspecified),-147.5,79.2*,nt,3.5,40.7,nt
CCOC(=O)c1c(NC(=O)C(C)N2CCN(C(=O)c3ccco3)CC2)sc2c1CCCC2 (stereo unspecified),0.7,nt,nt,56.2*,nt,-12.5
COc1ccc(CN(C(=O)CSc2nnc(-c3c[nH]c4ccccc34)o2)c2ccc(F)cc2)cc1OC,-11.9,81.2*,nt,-1.7,nt,5.0
Cc1cc(SCCC(=O)O)nc2ccccc12,14.3,nt,nt,nt,nt,nt
C[C@@]12C(=O)N(Cc3ccc(F)cc3)CC(=O)N1[C@H]1c3cc(Cl)ccc3OC[C@@H]1[C@@H]2c1ccccc1,nt,-1.5,-1.7,77.3*,7.6,4.6
O=C(C[C@@H]1C[C@@H]2c3cc(NC(=O)Cc4ccncc4)ccc3O[C@@H]2[C@H](CO)O1)NCc1ccc(-c2ccccc2)cc1,-5.0,102.1*,-0.1,-0.3[16.7 µM],11.1,nt
COCC(=O)N(C)C[C@@H]1Oc2ncc(C#Cc3cccnc3)cc2C(=O)N([C@H](C)CO)C[C@@H]1C,8.1,nt,-3.6,11.4[16.7 µM],5.8,-13.6
CN1CCN(C(=O)C[C@@H]2CC[C@H]3[C@@H](COc4ccc(NC(=O)C5CCCCC5)cc4C(=O)N3C)O2)CC1,17.4,-11.1,3.8,-3.4[16.7 µM],1.8,5.4
COc1ccc(N=C2SCC(c3ccc([N+](=O)[O-])cc3)=NN2CCO)cc1,-12.3,12.4,-0.5,8.6,-1.0,8.9
Nn1nnc2ccccc21,-4.4,-0.2,1.7,93.7*,-17.9,3.9
C[C@@H]1CN([C@@H](C)CO)C(=O)c2ccccc2-c2ccccc2CO[C@@H]1CN(C)C(=O)Cc1ccccc1,nt,nt,nt,nt,nt,3.0
N#Cc1ccc(-c2ccc(C3[C@@H]4CN(C(=O)C5CCC5)C[C@H]3N4)cc2)cc1 (stereo partly specified),3.0,nt,10.4*!,nt,-3.6,-1.0
O=C(Nc1ccccc1)N1CCCCN2[C@H](C1)[C@H](c1ccc(C#Cc3ccccc3)cc1)[C@@H]2CO,-7.5,50.2,2.1,nt,1.4,nt
O=C(NCC1CCCO1)c1ccc(NC(=O)c2ccc(Br)cc2)cc1 (stereo unspecified),10.0,-1.5,0.8,-12.4,2.7,14.3
O=C(C[C@@H]1CC[C@H]2[C@@H](COC[C@H](O)CN2Cc2cc(F)ccc2F)O1)N1CCc2ccccc2C1,2.3,13.7,-4.2,7.5[16.7 µM],6.5,5.4
N#Cc1ccc(S(=O)(=O)N2CCCCC2c2cc(C(=O)Nc3cccc4c3CCCC4)no2)cc1 (stereo unspecified),6.7,5.4,-0.8,59.9*,-1.0,nt
CSc1nnc(C)c(=O)n1COC(=O)c1ccc([N+](=O)[O-])cc1,7.5,6.1,0.0,12.8,0.2,31.4*
C[C@@H]1CN([C@@H](C)CO)C(=O)Cc2cc(NS(C)(=O)=O)ccc2O[C@@H]1CN(C)C(=O)NC1CCCCC1,5.8,-7.0,-2.4,2.5[16.7 µM],9.2,nt
Cn1c(SCC(=O)N2c3ccccc3Sc3ccccc32)nc2ccccc21,nt,10.3,nt,-30.0,9.2,3.1
O=C1Cc2c([nH]c3ccc([N+](=O)[O-])cc23)-c2ccccc2N1,nt,nt,-6.9,95.6*,-39.5,-0.7
Cc1cc(C(=O)Nc2cccc3c2O[C@@H](CN(C)S(=O)(=O)c2ccccc2)[C@H](C)CN([C@H](C)CO)C3=O)n(C)n1,-8.5,-11.4,0.0,-13.9[16.7 µM],-0.7,nt
O=C(N[C@@H]1CC[C@H](CCNC(=O)C2CCCC2)O[C@H]1CO)c1ccccn1,0.9,-6.4,2.2,19.4[16.7 µM],6.6,-2.3
CCN(CC)c1ccc(/C=N/NC(=O)c2cnccn2)cc1,14.2,-132.7,11.1*,i,-5.9,nt
C[C@H](CO)N1C[C@H](C)[C@@H](CN(C)C(=O)Nc2cccc3ccccc23)Oc2ccc(NC(=O)Nc3ccc(C(F)(F)F)cc3)cc2CC1=O,-8.9,47.0,1.7,-17.9[16.7 µM],15.6,nt
SMILES,PGC1a acetyl inh,PAX8 inh HTS,CFTR F508del cor,Env fusion inh,EWS-Fli inh,FN deposit inh
O=C(Oc1ccc2c(c1)OCO2)c1cc2c(s1)CCC2,21.6,57.6,nt,75.4*,nt,0.4
COc1cccc(-c2ccc3c(c2)[C@H]2[C@H](CCN2S(=O)(=O)c2ccc(F)cc2)[C@@H](CO)N3C)c1,-31.6,67.3*,3.2,nt,10.7,-0.9
C[C@@H](NC(=O)C[C@@H]1C=C[C@@H](NC(=O)C2CCC2)[C@H](CO)O1)c1ccccc1,1.6,-9.0,-1.2,-22.0[16.7 µM],-6.5,-23.6
C[C@@H]1CCCCO[C@H](CN(C)Cc2ccc(Cl)c(Cl)c2)[C@H](C)CN([C@@H](C)CO)C(=O)c2cc(NS(=O)(=O)c3ccc(Cl)cc3)ccc2O1,-20.6,95.4*,3.2,20.3[16.7 µM],5.1,4.0
CC(C)c1nnc(NC(=O)c2nc(S(=O)(=O)Cc3ccccc3)ncc2Cl)s1,nt,16.7,2.4,-156.5,63.7*,8.3
CCNC(=O)C[C@@H]1CC[C@@H]2[C@H](COc3ccc(NC(=O)c4ccccc4Cl)cc3C(=O)N2C)O1,7.5,-3.3,1.9,-23.9[16.7 µM],-0.9,-1.2
O=C(Nc1c(Cl)cccc1Cl)Oc1cccc2cccnc12,nt,73.3*,-0.3,?,26.2,-1.2
CCC1(O)C(=O)OCc2c1cc1n(c2=O)Cc2cc3cc(O)ccc3nc2-1 (stereo unspecified),34.4,nt,-0.7,nt,55.7*,nt
COc1ccc(OC)c(N(CC(=O)NCCSC2CCCCC2)S(=O)(=O)c2ccccc2)c1,nt,32.4,-0.8,58.5*,nt,nt
CC(=O)C1=C(C)N(Cc2ccc(Cl)cc2)C(=S)NC1c1cccc(Br)c1 (stereo unspecified),nt,3.4,-1.7,70.4*,17.0,-12.7
C=CCC[C@@H](Cc1ccc(F)cc1)C(=O)OC[C@H](Cc1c[nH]c2ccccc12)NC(=O)[C@@H](CC=C)CC(=O)N[C@H](CO)Cc1ccccc1,nt,54.7,3.3,-11.1,3.6,9.2
COc1ccc(-c2cnnc(N/N=C/c3ccc(-c4ccc([N+](=O)[O-])cc4)o3)n2)cc1,nt,12.3,-1.6,-276.4,53.3*,-11.4
COc1ccc(S(=O)(=O)N(C)C[C@H]2OCCCC[C@H](C)Oc3ccc(NS(=O)(=O)c4cccs4)cc3C(=O)N([C@H](C)CO)C[C@@H]2C)cc1,5.2,30.4,-0.1,-44.4[16.7 µM],6.2,nt
COC(=O)c1ccc(-c2nc(-c3cccs3)no2)cc1,-13.8,-55.8,-0.1,-46.6,58.2*,-2.1
C[C@@H]1CN([C@H](C)CO)C(=O)c2cc(C3=CCCC3)cnc2O[C@@H]1CN(C)Cc1ccccn1,4.6,-2.6,0.0,13.5[16.7 µM],-9.8,nt
CS(=O)(=O)c1nc(-c2ccc(Br)cc2)cc(-c2ccccc2)c1C#N,-1.2,nt,nt,-1.7,nt,-6.3
COc1cc2nc(N3CCN(c4cc(C)ccc4C)CC3)nc(N)c2cc1OC,nt,30.9,-2.1,-4.3,59.5*,4.1
CN(C)CCCNc1nc(-c2ccccc2)nc2ccccc12,-4.0,15.7,0.0,-5.5,-10.1,1.3
CCOc1ccccc1C1C2=C(COC2=O)Nc2cc3c(cc21)OCO3 (stereo unspecified),nt,87.9*,5.1,-129.0,47.2,5.0

# Source: PubChem BioAssay (Broad Institute)
